Data: the EternaBench riboswitch data

Columns and labels:
[1] = system: MS2 coat protein; assay: apparent Kd, MS2 coat protein; higher = weaker binding; RNA-MaP array; theophylline 2 mM where present
Procedure, shortened: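 Green signal from SNAP-549-labelled MS2 coat protein was normalised to red-channel RNA signal and to the median Fmax of control clusters. The protein was titrated from 0.7 or 1.5 nM, doubling to 3 µM, without and then with constant ligand, over designs transcribed by stalled E. coli RNA polymerase on Illumina sequencing-chip clusters, in 100 mM Tris-HCl pH 7.5, 80 mM KCl, 4 mM MgCl2, BSA, DTT, yeast tRNA and Tween-20. The apparent Kd is the median of filtered per-cluster binding-curve fits.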

[2] = system: MS2 coat protein; assay: apparent Kd, MS2 coat protein; higher = weaker binding; RNA-MaP array
Procedure, shortened: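 Designs measured on fewer than 10 clusters were excluded from the data. The rest were RNAs transcribed from sequenced DNA templates on an Illumina sequencing chip and incubated at room temperature, with or without input ligand, with fluorescently labeled MS2 coat protein at 1.5 nM to 3 μM for 0.8–1.5 h at the lowest to 10–20 min at the highest concentrations. Apparent Kd is the median of the per-cluster binding-curve fits.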

[3] = designed as: ON switch for theophylline, no ligand
[4] = ligand present: theophylline, designed as: ON switch for theophylline
[5] = designed as: OFF switch for theophylline, no ligand
[6] = ligand present: theophylline, designed as: OFF switch for theophylline
[7] = designed as: ON switch for flavin mononucleotide, no ligand
[8] = ligand present: flavin mononucleotide, designed as: ON switch for flavin mononucleotide
[9] = designed as: OFF switch for flavin mononucleotide, no ligand
[10] = ligand present: flavin mononucleotide, designed as: OFF switch for flavin mononucleotide

## AUAAAUAUAACCGAUACCAGCCUUAUACAUGAGGAUCACCCAUGUUAUGCUUCCUUUUUUGGCCCUUGGCAGCGGAAAUGGGUAA
[1]; [3]
  apparent Kd: 81.7 nM
[1]; [4]
  apparent Kd: 36.2 nM

## AUAACUGUCAAGGAAGGUGAUCCAGCAGAUACCAGCUAGGAAACUAGCCCUUGGCAGCUGCAACAUGAGGAUCACCCAUGUAAUA
[1]; [5]
  apparent Kd: 76.8 nM
[1]; [6]
  apparent Kd: 121 nM

## AUGUCGUUGAAUACAGCGGCAUGGAGUGAUACCAGAAUGAUCAAAUUCCCUUGGCAGCAUGACAUGAGGAUCACCCAUGUUCGAU
[1]; [3]
  apparent Kd: 111 nM
[1]; [4]
  apparent Kd: 104 nM

## AUAAGUAAUGUUUCGUGUAUUAUUACAGAUACCAGACUAUCCUAUGUCCCUUGGCAGCUGGAUUACAUGAGGAUCACCCAUGUUG
[1]; [5]
  apparent Kd: 16.4 nM
[1]; [6]
  apparent Kd: 24.9 nM

## AUCGCACCUGGUGAUACCAGCGUUUGCUCGCGACAUGAGGAUCACCCAUGUGGCCAGUGAUGCCCUUGGCAGCAUGGUCGGUGCA
[1]; [3]
  apparent Kd: 317 nM
[1]; [4]
  apparent Kd: 45.4 nM

## UGUAACAUGAGGAUCACCCAUGUGAGUGAUACCAGAUAAGUAGUAGUCCCUUGGCAGCAUAUUGGGCGAGUGUAUAGUCUAUGCG
[1]; [3]
  apparent Kd: 146 nM
[1]; [4]
  apparent Kd: 193 nM

## ACCUCACUCUCUGAUACCAGCUAAUAACAUGAGGAUCACCCAUGUCAGACUUGUAUUGAUAGCCCUUGGCAGCAGAGGUAACUGC
[1]; [5]
  apparent Kd: 9.39 nM
[1]; [6]
  apparent Kd: 11.3 nM

## CAUACUUUAGUAUGACGUGUGGGCAGUGAUACCAGAUACGAAAGUAUCCCUUGGCAGCACAACAUGAGGAUCACCCAUGUAAUUA
[1]; [3]
  apparent Kd: 20.5 nM
[1]; [4]
  apparent Kd: 31.3 nM

## AUCGUACCUGAGGAUACCAGCAUGUGAUCAUAACAUGAGGAUCACCCAUGUAAUCAGUGAUGCCCUUGGCAGCUUGAUCGGUACA
[1]; [3]
  apparent Kd: 80.1 nM
[1]; [4]
  apparent Kd: 24.9 nM

## CUCGGUUGAUCCUAGCUGCCGAGAGGUGAUACCAGCAUCGAAAGAUGCCCUUGGCAGCACCAACAUGAGGAUCACCCAUGUAAUA
[1]; [3]
  apparent Kd: 55.1 nM
[1]; [4]
  apparent Kd: 483 nM

## UCGUGGUCCGCAAGGACCGGGAGUUGCGAUACCAGCACGGUAACGUGCCCUUGGCAGCGCACAUGAGGAUCACCCAUGUGGUGUU
[1]; [5]
  apparent Kd: 229 nM
[1]; [6]
  apparent Kd: 514 nM

## ACAUGAGGAUCACCCAUGUCACGGCACGAUACCAGCUGAUCCGGUGGCCCUUGGCAGCGUGACGUUUGGUCCCGCGGAUGACACG
[1]; [3]
  apparent Kd: 134 nM
[1]; [4]
  apparent Kd: 43 nM

## GCAGGACAUGAGGAUCACCCAUGUGAGGGCAGAGGAGGAUAUAACUACCACUAUUGAUCGUUAGAAGGCCUAGAGG
[2]; [7]
  apparent Kd: 40 nM
[2]; [8]
  apparent Kd: 26 nM

## AGCGUGGAUAAAGGAUAUGUACCGGUAACUACAUGAGGAUCACCCAUGUCUUCAGGCCAAAACCGACAGAAGGUUACUUAUCGC
[2]; [9]
  apparent Kd: 21.7 nM
[2]; [10]
  apparent Kd: 20.7 nM

## UACCGGGCGAUAGGAUAUAUCAGUUACUUCACAUGAGGAUCACCCAUGUUACCCGUGGAAAGUUGAUAGAAGGAUCCAGCUCCA
[2]; [9]
  apparent Kd: 44.8 nM
[2]; [10]
  apparent Kd: 41.2 nM

## AAUGAUGCGAUCUACAGUCGAGGAUUCGAUACCAGCAACGGGCGUUGCCCUUGGCAGCGAGCUACAUGAGGAUCACCCAUGUUAC
[2]; [5]
  apparent Kd: 19.9 nM
[2]; [6]
  apparent Kd: 34.7 nM

## AAAAGUACAGGAUAUACAUGAGGAUCACCCAUGUCAGAAUAUAAUGAUAAGAAACUGAGUAGAAGGGUAACGAG
[2]; [9]
  apparent Kd: 28.6 nM
[2]; [10]
  apparent Kd: 20.3 nM

## UCGUUGGCACAGAAGGGACUCUCGAAGCAUGUGUCAGGAUAUGUGCGCUACAUGAGGAUCACCCAUGUCAAGACCUGGUUAGCA
[2]; [9]
  apparent Kd: 29.4 nM
[2]; [10]
  apparent Kd: 18.8 nM

## AUAUGAGGAGUGAGGAUAUGAAUCUAACAGAAUAAUCAGAAGGCACAUGAGGAUCACCCAUGUAAAUAUAUGGU
[2]; [9]
  apparent Kd: 10.6 nM
[2]; [10]
  apparent Kd: 11.5 nM

## UCUGGUAUGACGGCCGCCACUAGAUCGUGAGAAGCCUGCAUACAUGAGGAUCACCCAUGUCUCACUAGGACCGGGUCAUUCCAAU
[2]; designed as: ON switch for tryptophan, no ligand
  apparent Kd: 66.1 nM
[2]; ligand present: tryptophan, designed as: ON switch for tryptophan
  apparent Kd: 22.3 nM

## CUACGGACGGAAGGAUAUAUACGGGUGCCCAGUAUAGAAGGUCCAUACAUGAGGAUCACCCAUGUCAUUAAACCUACGGAGGAG
[2]; [7]
  apparent Kd: 145 nM
[2]; [8]
  apparent Kd: 80.6 nM

## AUGUAGUCGGUAGGAUAUACGAGUCUGAUAACAGUAGAAGGACCGAGUACGGCUCCGCAGUACAUGAGGAUCACCCAUGUGAUC
[2]; [7]
  apparent Kd: 533 nM
[2]; [8]
  apparent Kd: 286 nM

## UACCGCUACAUAGGAUAUGGAGGAUGUAUGAAACACAUGAGGAUCACCCAUGUCAUCUGCACACGCCAGAAGGAUGGAAGAAAA
[2]; [7]
  apparent Kd: 13.4 nM
[2]; [8]
  apparent Kd: 7.13 nM

## CUACGCAUAGGAUAUGCCUACUGGGACAUGAGGAUCACCCAUGUGUUAUUAUCAGCUCCGGCAGAAGGAUGGUACU
[2]; [9]
  apparent Kd: 29.1 nM
[2]; [10]
  apparent Kd: 11.8 nM

## AGAAAGAAUCAGAAGGCAGAGAUGUCUAUCUACUGAGGAUAUGAAUGACAUGAGGAUCACCCAUGUUGUCAGGCCAGGCCCAAC
[2]; [7]
  apparent Kd: 7.78 nM
[2]; [8]
  apparent Kd: 9.75 nM

## UGUAACACAGGAUAUACAUAGGCCAGCCACUGACUCAGGUCACAUGAGGAUCACCCAUGUAGAAGGGUGCUGAA
[2]; [9]
  apparent Kd: 116 nM
[2]; [10]
  apparent Kd: 84.1 nM

## AACAUGUGAGGAUAUAGUCAAAAUAGCACAAGUAACAUAAACUAGAAGGCACAUGAGGAUCACCCAUGUGAAUA
[2]; [9]
  apparent Kd: 7.9 nM
[2]; [10]
  apparent Kd: 10.6 nM

## GAGUCGCGAGGAUAUGGAAUGGACUACAUGAGGAUCACCCAUGUCCUUUCCCUUGUUUGUCCAGAAGGCGCCAUCC
[2]; [9]
  apparent Kd: 27 nM
[2]; [10]
  apparent Kd: 24.4 nM

## GCCAUAAAAGAGAAGGGCGGCCACCUACGAACCGCAGGAUAUCUUUGCUUUCCUCGGACAUGAGGAUCACCCAUGUGGCCAAUA
[2]; [9]
  apparent Kd: 97.3 nM
[2]; [10]
  apparent Kd: 160 nM

## UAGUAACAUGAGGAUCACCCAUGUCAGGAUAUGAGGUCUACGGCAUAAGCGAAUCGGGUCAGAAGGGACAUAAC
[2]; [9]
  apparent Kd: 20.4 nM
[2]; [10]
  apparent Kd: 16.9 nM

## UGCUUAAGACAGAAGGGCGUUCCGGAUGGUACCGCAGGAUAUGUCAACAUGAGGAUCACCCAUGUUACUAGCUAUGUUUCAAUU
[2]; [7]
  apparent Kd: 9.97 nM
[2]; [8]
  apparent Kd: 6.09 nM

## AGCGACAUGAGGAUCACCCAUGUGUUAGCUAAGCCUCUCAGCAGAAGGGAUGGUGUCCCAGAUGAUCAGGAUAUGCUGUUUUUG
[2]; [9]
  apparent Kd: 32.2 nM
[2]; [10]
  apparent Kd: 23.9 nM

## GGGCGCCGAGGAUAUCACAGGAGUAACAUGAGGAUCACCCAUGUAUCAGUGGGCGUAAUAUGAGAAGGCGGUGGUU
[2]; [9]
  apparent Kd: 85.5 nM
[2]; [10]
  apparent Kd: 43.5 nM

## UUAGACCUGCGAGGAUAUUCCAGACUAACUGAGGAAGAAGGCGCUAGAACAUGAGGAUCACCCAUGUAACAGGGAACACUUCGU
[2]; [9]
  apparent Kd: 9.82 nM
[2]; [10]
  apparent Kd: 26.3 nM

## ACACAUAAUCUCGGACAUGAGGAUCACCCAUGUGUCACAAUCAGAAGGCACACUUGACAAGGGAGUGAGGAUAUGAAUACAUUA
[2]; [9]
  apparent Kd: 124 nM
[2]; [10]
  apparent Kd: 32.7 nM

## AUCCGUGCAGCAAAUGGAGUGACAUGAGGAUCACCCAUGUAUGAGGAUAUGGCUCCGCCAGGGUACCAGAAGGCAUAAGGGAGG
[2]; [7]
  apparent Kd: 908 nM
[2]; [8]
  apparent Kd: 627 nM
